# Laboratory results published in ChEMBL document CHEMBL4613247, “Antioxidant Activity of Compounds Isolated from Elaeagnus umbellata Promotes Human Gingival Fibroblast Well-Being” (J Nat Prod, 2020).
# The source made the active and inactive calls. The rule behind the calls is not given here.
# Key:
# [1] = tested on: Fibroblast; assay: Growth inhibition of human Gingival fibroblast at 5 uM after 72 hrs by MTS assay; type: cell-based
# Procedure, shortened: (§1)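 hGF (passage 4–7) seeded at 1500 cells/well. After 24 h, starved 6 h in noncomplete medium, then treated 72 h (5 nM–50 μM range, 0.5% DMSO final) with or without H2O2 (200 μM). Read by MTS absorbance at 490 nm as % proliferation vs control (100%). Mean ± SD, three replicates, two independent experiments.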
# [2] = tested on: Fibroblast; assay: Protective activity against H202-induced cell death in human Gingival fibroblast assessed as cell proliferation after 72 hrs by MTS assay (reference value: 50.9 +/- 4%); type: functional; procedure, shortened: as §1
# [3] = tested on: Fibroblast; assay: Antioxidant activity in human Gingival fibroblast assessed as reduction in H202-induced intracellular ROS level by measuring ROS production at […] after 72 hrs by H2DCFDA staining based fluorescence method (reference value: 181.9 +/- 7.4%); type: functional; parameters: scale not given: the % may be the effect or the level left
# Procedure, shortened: (§2)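 hGF seeded 5000 cells/well, treated 72 h with or without H2O2 (200 μM); then 30 min in PBS-glucose with 50 μM DCFH2-DA. DCF fluorescence read at 485/520 nm. Cells then fixed, crystal-violet stained and SDS-solubilized, with absorbance at 595 nm. Fluorescence normalized to A595 and expressed as % of control. Mean ± SD, three replicates, two independent experiments.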
# [4] = tested on: Fibroblast; assay: Protection against H202-induced cell cycle blockade in human Gingival fibroblast assessed as accumulation at G0/G1 phase after 72 hrs by flow cytometry (reference value: 42.2%); type: functional
# Procedure, shortened: (§3)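 hGF seeded at 80 000 cells/well and treated in complete medium 72 h (1–5 μM) with or without H2O2 (200 μM). Percentage of cells in G0/G1, S and G2/M measured on a Muse cell analyzer with a cell cycle kit. Mean ± SD, two replicates, two independent experiments.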
# [5] = tested on: Fibroblast; assay: Protection against H202-induced cell cycle blockade in human Gingival fibroblast assessed as accumulation at S phase after 72 hrs by flow cytometry (reference value: 11.6%); type: functional; procedure, shortened: as §3
# [6] = tested on: Fibroblast; assay: Protection against H202-induced cell cycle blockade in human Gingival fibroblast assessed as accumulation at G2/M phase after 72 hrs by flow cytometry (reference value: 39.3%); type: functional; procedure, shortened: as §3
# [7] = tested on: Fibroblast; assay: Induction of cell proliferation in human Gingival fibroblast at 0.5 to 10 uM after 72 hrs by MTS assay; type: functional, cell-based
# Procedure, shortened: (§4)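 Gingival fibroblasts seeded at 1500 cells/well, then starved 6 h in noncomplete medium after 24 h. Exposed for 72 h to 5 nM–50 μM (DMSO 0.5% final), with or without H2O2 200 μM. MTS absorbance read at 490 nm and expressed as % proliferation vs control set to 100%. Mean ± SD of three replicates from two experiments.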
# [8] = tested on: Fibroblast; assay: Growth inhibition of human Gingival fibroblast at 50 uM after 72 hrs by MTS assay; type: cell-based; procedure, shortened: as §4
# [9] = tested on: Fibroblast; assay: Induction of cell proliferation in human Gingival fibroblast at 1 uM after 72 hrs by MTS assay; type: functional; procedure, shortened: as §1
# [10] = tested on: Fibroblast; assay: Antioxidant activity in human Gingival fibroblast assessed as reduction in intracellular ROS level at 1 uM after 72 hrs by H2DCFDA staining based fluorescence method; type: functional, cell-based
# Procedure, shortened: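 hGF (passage 4–7) seeded 5000 cells/well, treated 72 h in complete medium with or without H2O2 200 μM. Then loaded with 50 μM DCFH2-DA in PBS-glucose for 30 min. DCF fluorescence read at ex 485/em 520 nm and normalized to crystal violet absorbance at 595 nm. Expressed as % of control; three replicates, two independent experiments.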
# [11] = tested on: Fibroblast; assay: Antioxidant activity in human Gingival fibroblast assessed as reduction in H202-induced intracellular ROS level by measuring ROS production at 1 to 5 uM after 72 hrs by H2DCFDA staining based fluorescence method (reference value: 181.9 +/- 7.4%); type: functional; parameters: scale not given: the % may be the effect or the level left; procedure, shortened: as §2
# [12] = Induction of cell death in human Gingival fibroblast assessed as live cell at 1 uM after 72 hrs by flow cytometry (reference value: 97%); type: cell-based; conditions: gingival fibroblasts, read-out: Activity
# [13] = tested on: Fibroblast; assay: Induction of cell death in human Gingival fibroblast assessed as dead cell at 1 uM after 72 hrs by flow cytometry (reference value: 3%); type: cell-based
# [14] = tested on: Fibroblast; assay: Protection against H202-induced cell death in human Gingival fibroblast assessed as live cell at 1 to 5 uM after 72 hrs by flow cytometry (reference value: 85.1%); type: functional
# [15] = tested on: Fibroblast; assay: Protection against H202-induced cell death in human Gingival fibroblast assessed as dead cell at 1 to 5 uM after 72 hrs by flow cytometry (reference value: 14.9%); type: functional
# [16] = tested on: Fibroblast; assay: Induction of cell cycle arrest in human Gingival fibroblast assessed as accumulation at G0/G1 phase at 1 uM incubated for 72 hrs by flow cytometry (reference value: 76.3%); type: cell-based; procedure, shortened: as §3
# [17] = tested on: Fibroblast; assay: Induction of cell cycle arrest in human Gingival fibroblast assessed as accumulation at S phase at 1 uM incubated for 72 hrs by flow cytometry (reference value: 5%); type: cell-based; procedure, shortened: as §3
# [18] = tested on: Fibroblast; assay: Induction of cell cycle arrest in human Gingival fibroblast assessed as accumulation at G2/M phase at 1 uM incubated for 72 hrs by flow cytometry (reference value: 14.9%); type: cell-based; procedure, shortened: as §3
# [19] = tested on: Fibroblast; assay: Protection against H202-induced cell cycle blockade in human Gingival fibroblast assessed as accumulation at G0/G1 phase at 1 to 5 uM after 72 hrs by flow cytometry (reference value: 42.2%); type: functional; procedure, shortened: as §3
# [20] = tested on: Fibroblast; assay: Protection against H202-induced cell cycle blockade in human Gingival fibroblast assessed as accumulation at S phase at 1 to 5 uM after 72 hrs by flow cytometry (reference value: 11.6%); type: functional; procedure, shortened: as §3
# [21] = tested on: Fibroblast; assay: Protection against H202-induced cell cycle blockade in human Gingival fibroblast assessed as accumulation at G2/M phase at 1 to 5 uM after 72 hrs by flow cytometry (reference value: 39.3%); type: functional; procedure, shortened: as §3
# [22] = tested on: Fibroblast; assay: Effect on p53 mRNA expression in human Gingival fibroblast at 1 uM after 72 hrs by RT-PCR method; type: ADME, cell-based
# Procedure, shortened: (§5)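 hGF (3500 cells/cm2) in complete medium, treated 72 h with or without H2O2 (200 μM). Real-time RT-PCR of total RNA for p53, p21 and p16INK4A. Levels normalized to β-actin and relative expression taken from Ct. Fold change vs control set to 1. Mean ± SD, two independent experiments in duplicate.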
# [23] = tested on: Fibroblast; assay: Effect on p21 mRNA expression in human Gingival fibroblast at 1 uM after 72 hrs by RT-PCR method; type: ADME, cell-based; procedure, shortened: as §5
# [24] = tested on: Fibroblast; assay: Effect on p16Ink4a mRNA expression in human Gingival fibroblast at 1 uM after 72 hrs by RT-PCR method; type: ADME, cell-based; procedure, shortened: as §5
# [25] = tested on: Fibroblast; assay: Protection against H202-induced oxidative stress in human Gingival fibroblast assessed as reduction in p53 expression at 1 to 5 uM after 72 hrs by RT-PCR analysis; type: functional, cell-based; procedure, shortened: as §5
# [26] = tested on: Fibroblast; assay: Protection against H202-induced oxidative stress in human Gingival fibroblast assessed as reduction in p21 expression at 1 to 5 uM after 72 hrs by RT-PCR analysis; type: functional, cell-based; procedure, shortened: as §5
# [27] = tested on: Fibroblast; assay: Protection against H202-induced oxidative stress in human Gingival fibroblast assessed as reduction in p16Ink4a expression at 1 to 5 uM after 72 hrs by RT-PCR analysis; type: functional, cell-based; procedure, shortened: as §5
# [28] = tested on: Fibroblast; assay: Downregulation of LPS-induced IL-6 expression in human Gingival fibroblast at 1 to 5 uM after 72 hrs by RT-PCR analysis; type: functional, cell-based
# Procedure, shortened: (§6)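 hGF (3500 cells/cm2) in complete medium, 1–5 μM for 72 h with or without LPS (1 μg/mL). Total RNA extracted, then real-time RT-PCR. mRNA normalized to β-actin and relative expression calculated from Ct. Specificity checked by melting curve and gel. Fold change vs control set to 1. Mean ± SD of two independent experiments in duplicate.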
# [29] = tested on: Fibroblast; assay: Downregulation of LPS-induced IL-8 expression in human Gingival fibroblast at 1 to 5 uM after 72 hrs by RT-PCR analysis; type: functional, cell-based; procedure, shortened: as §6
# [30] = tested on: Fibroblast; assay: Upregulation of IL-10 expression in LPS-stimulated human Gingival fibroblast at 1 to 5 uM after 72 hrs by RT-PCR analysis; type: functional, cell-based; procedure, shortened: as §6
compound,measurement,setting,value
O=c1c(O[C@@H]2O[C@H](CO)[C@H](O)[C@H](O)[C@H]2O[C@@H]2O[C@H](CO)[C@@H](O)[C@H](O)[C@H]2O)c(-c2ccc(O)cc2)oc2cc(O)cc(O)c12,growth inhibition (GI),[1],Toxic
CC(=O)N[C@@H](CS)C(=O)O [ACETYLCYSTEINE],Activity,[2],74.1%
same,Activity,[3],109.7%
same,Activity,[4],72.7%
same,Activity,[5],6.4%
same,Activity,[6],18.5%
O=c1c(O)c(-c2ccc(O)cc2)oc2cc(O)cc(O)c12 [KAEMPFEROL],Activity,[7],inactive
same,growth inhibition (GI),[8],Toxic
C[C@@H]1O[C@@H](Oc2cc(O)c3c(=O)c(O[C@@H]4O[C@H](CO)[C@H](O)[C@H](O)[C@H]4O[C@@H]4O[C@H](CO)[C@@H](O)[C@H](O)[C@H]4O)c(-c4ccc(O)cc4)oc3c2)[C@H](O)[C@H](O)[C@H]1O,Activity,[9],125.6%
same,Activity,[2],68.8%
same,Activity,[10],Active
same,Activity,[11],124.2%
same,"viability at 72 h, 1 µM",[12],93.3%
same,Activity,[13],6.7%
same,Activity,[14],90%
same,Activity,[15],10%
same,Activity,[16],81.5%
same,Activity,[17],4.8%
same,Activity,[18],10.5%
same,Activity,[19],69.8%
same,Activity,[20],13%
same,Activity,[21],14.2%
same,Activity,[22],Non-Toxic
same,Activity,[23],Non-Toxic
same,Activity,[24],Toxic
same,Activity,[25],Active
same,Activity,[26],Active
same,Activity,[27],Active
same,Activity,[28],Active
same,Activity,[29],Active
same,Activity,[30],Active
O=c1c(O)c(-c2ccc(O)c(O)c2)oc2cc(O)cc(O)c12 [QUERCETIN],Activity,[7],inactive
same,growth inhibition (GI),[8],Toxic
same,Activity,[10],Active
C[C@@H]1O[C@@H](Oc2cc(O)c3c(=O)c(O[C@@H]4O[C@H](CO)[C@H](O)[C@H](O)[C@H]4O[C@@H]4O[C@H](CO)[C@@H](O)[C@H](O)[C@H]4O)c(-c4ccc(O)c(O)c4)oc3c2)[C@H](O)[C@H](O)[C@H]1O,growth inhibition (GI),[1],Toxic
